In ChEMBL document CHEMBL1137287, “Peptidyl-urea based inhibitors of soluble epoxide hydrolases” (Bioorg Med Chem Lett, 2006):

Key:
[1] = biological target: T1, Bifunctional epoxide hydrolase 2 (Homo sapiens, UniProt P34913); assay: Inhibition of human recombinant soluble Epoxide hydrolase
T1 sequence (P34913 whole entry): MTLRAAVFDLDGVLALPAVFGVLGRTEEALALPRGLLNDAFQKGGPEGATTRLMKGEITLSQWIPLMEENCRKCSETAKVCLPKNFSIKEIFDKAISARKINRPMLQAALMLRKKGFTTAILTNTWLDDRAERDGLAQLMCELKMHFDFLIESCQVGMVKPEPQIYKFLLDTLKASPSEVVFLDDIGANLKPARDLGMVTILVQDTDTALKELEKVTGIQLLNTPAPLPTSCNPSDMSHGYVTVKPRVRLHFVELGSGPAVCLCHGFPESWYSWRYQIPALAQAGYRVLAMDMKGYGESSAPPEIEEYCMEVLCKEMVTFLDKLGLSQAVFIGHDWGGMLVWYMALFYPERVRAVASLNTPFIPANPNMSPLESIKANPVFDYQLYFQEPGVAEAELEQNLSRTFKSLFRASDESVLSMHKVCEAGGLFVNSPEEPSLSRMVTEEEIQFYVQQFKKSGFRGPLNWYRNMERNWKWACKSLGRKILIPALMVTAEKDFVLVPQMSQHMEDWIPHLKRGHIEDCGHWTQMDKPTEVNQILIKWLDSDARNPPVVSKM

[2] = Solubility in sodium phosphate buffer at pH 7.4; format: physicochemical
Method in brief: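 Solubility measured in sodium phosphate buffer, 100 mM, pH 7.4, following a previously described procedure.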

[3] = biological target: T2, Bifunctional epoxide hydrolase 2 (Mus musculus, UniProt P34914); assay: Inhibition of mouse recombinant soluble Epoxide hydrolase
T2 sequence (P34914 whole entry): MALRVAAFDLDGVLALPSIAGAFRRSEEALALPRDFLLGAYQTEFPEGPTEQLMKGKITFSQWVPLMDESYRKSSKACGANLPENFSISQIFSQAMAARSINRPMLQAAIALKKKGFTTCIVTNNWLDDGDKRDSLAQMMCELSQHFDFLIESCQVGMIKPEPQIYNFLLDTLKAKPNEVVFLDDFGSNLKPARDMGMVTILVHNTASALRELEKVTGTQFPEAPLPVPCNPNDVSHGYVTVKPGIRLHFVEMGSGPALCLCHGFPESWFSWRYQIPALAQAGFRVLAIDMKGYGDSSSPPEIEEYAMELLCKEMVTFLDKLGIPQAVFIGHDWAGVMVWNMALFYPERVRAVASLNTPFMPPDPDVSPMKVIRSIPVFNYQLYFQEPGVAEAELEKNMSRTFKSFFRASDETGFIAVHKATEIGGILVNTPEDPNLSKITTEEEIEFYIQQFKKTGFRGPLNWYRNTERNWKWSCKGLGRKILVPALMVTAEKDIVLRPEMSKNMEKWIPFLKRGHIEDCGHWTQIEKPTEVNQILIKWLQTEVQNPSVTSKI

| Compound | IC50 [1] [µM] | solubility [2] [µM] | IC50 [3] [µM] |
| --- | --- | --- | --- |
| CC(C)C[C@H](NC(=O)CCCCCNC(=O)NC12CC3CC(CC(C3)C1)C2)C(=O)O | > 100 | > 500 |  |
| CC(O)[C@H](NC(=O)CCCCCNC(=O)NC12CC3CC(CC(C3)C1)C2)C(=O)O (some centres undefined) | > 100 | > 500 |  |
| C[C@H](NC(=O)CCCNC(=O)NC12CC3CC(CC(C3)C1)C2)C(=O)O |  | > 500 | > 100 |
| O=C(CCCCCNC(=O)NC12CC3CC(CC(C3)C1)C2)N[C@@H](Cc1ccc(O)cc1)C(=O)O | 80 | > 500 |  |
| CSCC[C@H](NC(=O)CCCNC(=O)NC12CC3CC(CC(C3)C1)C2)C(=O)O |  | > 500 | 4.8 |
| O=C(CCCCCNC(=O)NC1CCCCC1)N[C@@H](Cc1ccccc1)C(=O)N1CCC[C@H]1C(=O)O | 0.1 | > 500 |  |
| O=C(O)CNC(=O)CCCCCNC(=O)NC12CC3CC(CC(C3)C1)C2 | > 100 | > 500 |  |
| CC(C)C[C@H](NC(=O)[C@H](Cc1ccccc1)NC(=O)CCCCCNC(=O)NC1CCCCC1)C(=O)O | 0.88 | > 500 |  |
| CC(C)C[C@H](NC(=O)CCCNC(=O)NC12CC3CC(CC(C3)C1)C2)C(=O)O |  | > 500 | 15 |
| O=C(CCCCCNC(=O)NC12CC3CC(CC(C3)C1)C2)N[C@@H](Cc1cnc[nH]1)C(=O)O | > 100 | > 500 |  |
| O=C(CCCCCNC(=O)NC12CC3CC(CC(C3)C1)C2)N[C@@H](CO)C(=O)O | > 100 | > 500 |  |
| CC[C@H](C)[C@H](NC(=O)[C@H](Cc1ccccc1)NC(=O)CCCCCNC(=O)NC1CCCCC1)C(=O)O | 0.13 | > 500 |  |
| O=C(CCCNC(=O)NC12CC3CC(CC(C3)C1)C2)N[C@@H](Cc1ccc(O)cc1)C(=O)O |  | > 500 | 18 |
| O=C(CCCNC(=O)NC12CC3CC(CC(C3)C1)C2)N[C@@H](Cc1ccccc1)C(=O)O |  | > 500 | 0.8 |
| CC(C)[C@H](NC(=O)[C@H](Cc1ccccc1)NC(=O)CCCCCNC(=O)NC1CCCCC1)C(=O)O | 0.1 | > 500 |  |
| N=C(N)NCCC[C@H](NC(=O)CCCNC(=O)NC12CC3CC(CC(C3)C1)C2)C(=O)O |  | > 500 | 16 |
| C[C@H](NC(=O)CCCCCNC(=O)NC12CC3CC(CC(C3)C1)C2)C(=O)O | > 100 | > 500 |  |
| O=C(CCCCCNC(=O)NC1CCCCC1)N[C@@H](Cc1ccccc1)C(=O)N[C@@H](CO)C(=O)O | 2.4 | > 500 |  |
| O=C(NCCCCCC(=O)N1CCC[C@H]1C(=O)O)NC12CC3CC(CC(C3)C1)C2 | > 100 | > 500 |  |
| O=C(O)C[C@H](NC(=O)CCCNC(=O)NC12CC3CC(CC(C3)C1)C2)C(=O)O |  | > 500 | > 100 |
| O=C(CCCCCNC(=O)NC1CCCCC1)N[C@@H](Cc1ccccc1)C(=O)N[C@@H](Cc1c[nH]c2ccccc12)C(=O)O | 0.1 | > 500 |  |
| N=C(N)NCCC[C@H](NC(=O)CCCCCNC(=O)NC12CC3CC(CC(C3)C1)C2)C(=O)O | > 100 | > 500 |  |
| O=C(CCCCCNC(=O)NC12CC3CC(CC(C3)C1)C2)N[C@@H](Cc1ccccc1)C(=O)O | 2.7 | > 500 |  |
| C[C@H](O)[C@H](NC(=O)[C@H](Cc1ccccc1)NC(=O)CCCCCNC(=O)NC1CCCCC1)C(=O)O | 1.3 | > 500 |  |
| N=C(N)NCCC[C@H](NC(=O)[C@H](Cc1ccccc1)NC(=O)CCCCCNC(=O)NC1CCCCC1)C(=O)O | 2.1 | > 500 |  |
| O=C(CCCNC(=O)NC12CC3CC(CC(C3)C1)C2)N[C@@H](Cc1c[nH]c2ccccc12)C(=O)O |  | > 500 | 8.4 |

| Compound | IC50 [1] [µM] | solubility [2] [µM] | IC50 [3] [µM] |
| --- | --- | --- | --- |
| O=C(CCCNC(=O)NC12CC3CC(CC(C3)C1)C2)N[C@@H](CO)C(=O)O |  |  | 47 |
| O=C(O)C[C@H](NC(=O)[C@H](Cc1ccccc1)NC(=O)CCCCCNC(=O)NC1CCCCC1)C(=O)O | > 100 | > 500 |  |
| O=C(CCCCCNC(=O)NC1CCCCC1)N[C@@H](Cc1ccccc1)C(=O)N[C@@H](Cc1cnc[nH]1)C(=O)O | 5.5 | > 500 |  |
| CC(C)[C@H](NC(=O)CCCNC(=O)NC12CC3CC(CC(C3)C1)C2)C(=O)O |  | > 500 | 30 |
| CSCC[C@H](NC(=O)[C@H](Cc1ccccc1)NC(=O)CCCCCNC(=O)NC1CCCCC1)C(=O)O | 0.87 | > 500 |  |
| CCC(C)[C@H](NC(=O)CCCNC(=O)NC12CC3CC(CC(C3)C1)C2)C(=O)O (some centres undefined) |  | > 500 | 1.3 |
| O=C(O)CC[C@H](NC(=O)CCCCCNC(=O)NC12CC3CC(CC(C3)C1)C2)C(=O)O | > 100 | > 500 |  |
| O=C(O)CCCCCNC(=O)NC12CC3CC(CC(C3)C1)C2 | > 100 |  |  |
| O=C(O)CNC(=O)CCCNC(=O)NC12CC3CC(CC(C3)C1)C2 |  | > 500 | > 100 |
| O=C(CCCCCNC(=O)NC12CC3CC(CC(C3)C1)C2)N[C@@H](Cc1c[nH]c2ccccc12)C(=O)O | 41 | > 500 |  |
| O=C(O)CCCNC(=O)NC12CC3CC(CC(C3)C1)C2 |  | > 500 | > 100 |
| O=C(O)CC[C@H](NC(=O)[C@H](Cc1ccccc1)NC(=O)CCCCCNC(=O)NC1CCCCC1)C(=O)O | > 100 | > 500 |  |
| O=C(CCCCCNC(=O)NC1CCCCC1)N[C@@H](Cc1ccccc1)C(=O)O (stereo in doubt; form 2) | 1 | > 500 |  |
| O=C(O)CC[C@H](NC(=O)CCCNC(=O)NC12CC3CC(CC(C3)C1)C2)C(=O)O |  | > 500 | > 100 |
| O=C(O)CNC(=O)[C@H](Cc1ccccc1)NC(=O)CCCCCNC(=O)NC1CCCCC1 | 1.5 | > 500 |  |
| CC(C)[C@H](NC(=O)CCCCCNC(=O)NC12CC3CC(CC(C3)C1)C2)C(=O)O | 55 | > 500 |  |
| C[C@H](NC(=O)[C@H](Cc1ccccc1)NC(=O)CCCCCNC(=O)NC1CCCCC1)C(=O)O | 0.26 | > 500 |  |
| CSCC[C@H](NC(=O)CCCCCNC(=O)NC12CC3CC(CC(C3)C1)C2)C(=O)O | > 100 | > 500 |  |
| O=C(CCCNC(=O)NC12CC3CC(CC(C3)C1)C2)N[C@@H](Cc1cnc[nH]1)C(=O)O |  | > 500 | 0.05 |
| O=C(CCCCCNC(=O)NC1CCCCC1)N[C@@H](Cc1ccccc1)C(=O)N[C@@H](Cc1ccccc1)C(=O)O | 0.1 | > 500 |  |
| O=C(O)C[C@H](NC(=O)CCCCCNC(=O)NC12CC3CC(CC(C3)C1)C2)C(=O)O | > 100 | > 500 |  |
| O=C(NCCCC(=O)N1CCC[C@H]1C(=O)O)NC12CC3CC(CC(C3)C1)C2 |  | > 500 | 82 |
| O=C(CCCCCNC(=O)NC1CCCCC1)N[C@@H](Cc1ccccc1)C(=O)N[C@@H](Cc1ccc(O)cc1)C(=O)O | 0.23 | > 500 |  |
| CCC(C)[C@H](NC(=O)CCCCCNC(=O)NC12CC3CC(CC(C3)C1)C2)C(=O)O (some centres undefined) | > 100 | > 500 |  |
| COC(=O)CCCCCNC(=O)NC12CC3CC(CC(C3)C1)C2 | 1.8 |  |  |
